Experimental findings from ChEMBL document CHEMBL2176910, “Identification of small molecule inhibitors of amyloid β-induced neuronal apoptosis acting through the imidazoline I(2) receptor” (J Med Chem, 2012) are described below.

Active and inactive are the calls of the source. No cut-off for these calls is given here.

Series [1] is filed under the species Mus musculus. Briefly: Inhibition of imidazole receptor 2 in mouse hippocampal neurons assessed as reduction in tPA-induced Erk1/2 activation at 30 uM pre-incubated for 4 hrs before tPA stimulation by ELISA. The conditions noted are these: Hippocampus. In a few lines: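 Primary mouse hippocampal neurons were stimulated with tPA (20 μg/mL, 1 h) with or without compound at 30 μM. Phospho-Erk1/2 was measured by ELISA with a phospho-specific antibody and normalized to total Erk1/2. Untreated cultures set the lower limit and tPA alone the upper limit.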

Series [2] deals with T1, Muscarinic acetylcholine receptor M5 (Homo sapiens) (UniProt P08912).
T1 sequence (whole entry): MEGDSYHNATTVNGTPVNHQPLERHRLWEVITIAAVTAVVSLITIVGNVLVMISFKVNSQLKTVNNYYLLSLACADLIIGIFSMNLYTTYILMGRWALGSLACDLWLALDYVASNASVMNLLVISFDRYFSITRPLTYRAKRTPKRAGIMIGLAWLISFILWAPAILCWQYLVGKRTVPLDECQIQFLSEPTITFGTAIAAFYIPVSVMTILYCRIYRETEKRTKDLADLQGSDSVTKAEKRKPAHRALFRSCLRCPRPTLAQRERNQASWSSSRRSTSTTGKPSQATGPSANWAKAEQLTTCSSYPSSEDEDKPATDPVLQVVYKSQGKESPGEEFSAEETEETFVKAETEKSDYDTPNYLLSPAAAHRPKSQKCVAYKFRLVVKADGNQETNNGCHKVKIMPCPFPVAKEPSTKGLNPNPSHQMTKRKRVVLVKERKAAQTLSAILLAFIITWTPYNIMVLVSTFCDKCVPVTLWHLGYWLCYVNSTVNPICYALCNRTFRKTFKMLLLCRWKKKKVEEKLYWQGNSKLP
Put plainly: Inhibition of radioligand binding to muscarinic M5 receptor at 10 uM. In a few lines: (§1)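 Part of an in vitro radioligand binding panel. Each target was tested against a potent standard radioligand for that site. The read-out was percent inhibition of specific binding, reported as an average value.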

Series [3] addresses Kappa-type opioid receptor (Homo sapiens) (UniProt P41145). Put plainly: Inhibition of radioligand binding to KOP receptor at 10 uM. In a few lines: as §1
The species entered for series [4] is Rattus norvegicus. Briefly: Displacement of [3H]idazoxan from rat cerebral cortex imidazole receptor 2 at 10 uM in presence of 1 uM yohimbine. The format is tissue-based.
The target of series [5] is Muscarinic acetylcholine receptor M3 (Homo sapiens) (UniProt P20309). Put plainly: Inhibition of radioligand binding to muscarinic M3 receptor at 10 uM. In a few lines:
as §1

The nature of series [6]: Displacement of [3H]idazoxan from rat cerebral cortex imidazole receptor 2 in presence of 1 uM yohimbine. The format is tissue-based.
In series [7] the test system is Hippocampal neuron. Briefly: Neuroprotective activity in mouse hippocampal neurons assessed as Abeta-induced neuronal apoptosis at 30 uM pre-incubated for 4 hrs before Abeta challenge for 72 hrs by TUNEL assay (reference value: 100%). The settings on record: Hippocampus. The format is functional. In a few lines:
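Aggregated Aβ (20 μM, 72 h) was applied to primary mouse hippocampal neurons with or without compound at 30 μM. Apoptosis was scored by TUNEL as the percentage of positive nuclei among total nuclei, referred to Aβ alone (100%). Medium-only cells were the negative control and DNase the positive control. n = 4, mean ± SEM, two-tailed Student's test.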

Series [8] has as its target T2, 5-hydroxytryptamine receptor 2C (Homo sapiens) (UniProt P28335).
T2 sequence (whole entry): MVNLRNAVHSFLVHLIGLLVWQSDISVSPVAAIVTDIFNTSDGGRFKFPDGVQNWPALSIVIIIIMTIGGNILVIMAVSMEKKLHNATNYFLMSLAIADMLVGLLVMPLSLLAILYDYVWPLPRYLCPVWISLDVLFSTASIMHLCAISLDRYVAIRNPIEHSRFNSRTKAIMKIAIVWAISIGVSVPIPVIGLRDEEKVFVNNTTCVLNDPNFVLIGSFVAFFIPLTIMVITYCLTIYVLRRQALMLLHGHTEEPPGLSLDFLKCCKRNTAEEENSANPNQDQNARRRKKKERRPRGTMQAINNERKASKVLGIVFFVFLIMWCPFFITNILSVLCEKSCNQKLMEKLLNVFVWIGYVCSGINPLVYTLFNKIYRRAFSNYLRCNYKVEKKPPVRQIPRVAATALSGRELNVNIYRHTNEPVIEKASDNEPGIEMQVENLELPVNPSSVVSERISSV
Briefly: Inhibition of radioligand binding to 5HT2C at 10 uM. In a few lines: as §1

Series [9] deals with T3, MAO-B (amine oxidase [flavin-containing] B) (Homo sapiens, UniProt P27338).
T3 sequence (P27338 whole entry): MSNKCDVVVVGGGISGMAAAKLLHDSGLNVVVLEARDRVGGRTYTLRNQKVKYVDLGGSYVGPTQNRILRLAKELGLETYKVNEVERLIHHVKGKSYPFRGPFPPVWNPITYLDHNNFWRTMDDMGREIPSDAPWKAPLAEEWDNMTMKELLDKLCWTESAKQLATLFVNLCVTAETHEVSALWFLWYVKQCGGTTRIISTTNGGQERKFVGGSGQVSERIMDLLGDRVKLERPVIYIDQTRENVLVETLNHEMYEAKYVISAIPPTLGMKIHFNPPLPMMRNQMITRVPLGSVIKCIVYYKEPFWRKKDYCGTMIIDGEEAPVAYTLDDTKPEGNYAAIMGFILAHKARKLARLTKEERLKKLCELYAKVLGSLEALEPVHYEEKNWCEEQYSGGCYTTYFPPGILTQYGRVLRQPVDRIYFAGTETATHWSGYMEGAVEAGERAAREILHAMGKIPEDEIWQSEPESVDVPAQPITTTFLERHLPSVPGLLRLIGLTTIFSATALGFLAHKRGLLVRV
Put plainly: Inhibition of MAOB at 10 uM. In a few lines: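 Radioligand binding panel. Values are average percentages of inhibition of specific binding, measured against potent standard ligands for each target.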

In series [10] the target is T4, 5-hydroxytryptamine receptor 3A (Homo sapiens) (UniProt P46098).
T4 sequence (whole entry): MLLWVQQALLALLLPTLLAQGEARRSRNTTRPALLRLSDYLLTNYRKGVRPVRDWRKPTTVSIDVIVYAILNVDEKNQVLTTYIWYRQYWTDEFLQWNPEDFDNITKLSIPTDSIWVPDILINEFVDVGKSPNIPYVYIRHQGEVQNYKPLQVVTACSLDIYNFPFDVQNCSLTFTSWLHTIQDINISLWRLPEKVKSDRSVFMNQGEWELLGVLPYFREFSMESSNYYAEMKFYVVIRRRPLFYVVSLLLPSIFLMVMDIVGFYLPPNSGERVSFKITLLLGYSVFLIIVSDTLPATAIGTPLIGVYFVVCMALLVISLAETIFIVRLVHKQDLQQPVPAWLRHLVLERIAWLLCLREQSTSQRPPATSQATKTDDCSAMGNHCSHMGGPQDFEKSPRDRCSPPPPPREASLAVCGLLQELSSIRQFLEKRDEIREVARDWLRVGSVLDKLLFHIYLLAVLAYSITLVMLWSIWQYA
Put plainly: Inhibition of radioligand binding to 5HT3 at 10 uM. In a few lines: as §1

Series [11] deals with Melanocortin receptor 4 (Homo sapiens) (UniProt P32245). Put plainly: Inhibition of radioligand binding to MC4R at 10 uM.
Sequence of Melanocortin receptor 4 (Homo sapiens) (P32245 whole entry): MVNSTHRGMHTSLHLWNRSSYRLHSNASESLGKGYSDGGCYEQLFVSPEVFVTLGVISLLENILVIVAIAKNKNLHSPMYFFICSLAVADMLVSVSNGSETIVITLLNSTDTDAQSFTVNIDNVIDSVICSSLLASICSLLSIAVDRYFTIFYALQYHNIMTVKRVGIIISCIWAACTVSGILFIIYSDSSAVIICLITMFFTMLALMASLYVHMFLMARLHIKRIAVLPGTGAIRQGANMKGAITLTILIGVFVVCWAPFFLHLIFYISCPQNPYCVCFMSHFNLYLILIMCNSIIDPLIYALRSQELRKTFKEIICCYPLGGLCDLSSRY

Sequence of Kappa-type opioid receptor (Homo sapiens) (P41145 whole entry): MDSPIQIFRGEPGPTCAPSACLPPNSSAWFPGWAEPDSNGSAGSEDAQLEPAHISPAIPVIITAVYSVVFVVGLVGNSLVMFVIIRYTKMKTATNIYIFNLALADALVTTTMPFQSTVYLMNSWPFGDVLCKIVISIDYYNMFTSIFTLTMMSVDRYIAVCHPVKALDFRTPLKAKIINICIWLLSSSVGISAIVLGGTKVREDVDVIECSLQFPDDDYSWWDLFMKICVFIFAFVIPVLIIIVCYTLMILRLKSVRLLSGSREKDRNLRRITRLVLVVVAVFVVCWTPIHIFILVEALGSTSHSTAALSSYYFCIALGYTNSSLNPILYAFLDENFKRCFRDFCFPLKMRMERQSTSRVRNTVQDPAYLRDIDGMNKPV
Sequence of Muscarinic acetylcholine receptor M3 (Homo sapiens) (P20309 whole entry, looked up): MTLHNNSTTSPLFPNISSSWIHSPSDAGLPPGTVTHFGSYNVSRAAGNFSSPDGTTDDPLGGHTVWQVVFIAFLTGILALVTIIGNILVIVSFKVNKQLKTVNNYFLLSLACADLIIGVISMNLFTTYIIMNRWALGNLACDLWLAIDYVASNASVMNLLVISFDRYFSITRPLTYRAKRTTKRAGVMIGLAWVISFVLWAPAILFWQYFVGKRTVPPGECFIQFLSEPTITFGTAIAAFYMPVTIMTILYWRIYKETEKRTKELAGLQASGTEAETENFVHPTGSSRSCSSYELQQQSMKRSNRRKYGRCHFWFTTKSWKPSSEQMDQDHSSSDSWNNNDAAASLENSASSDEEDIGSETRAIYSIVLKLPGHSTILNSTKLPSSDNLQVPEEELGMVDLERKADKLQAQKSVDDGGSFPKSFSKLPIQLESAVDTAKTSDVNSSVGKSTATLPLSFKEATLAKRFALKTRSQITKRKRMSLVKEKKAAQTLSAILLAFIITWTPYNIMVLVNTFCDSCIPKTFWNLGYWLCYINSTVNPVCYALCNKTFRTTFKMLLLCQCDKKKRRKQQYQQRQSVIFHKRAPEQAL

As to `CN1CCNC(c2ccccc2)C1` (stereo not drawn), the “inhibition of tPA-induced Erk1/2 activation (active/inactive call)” value (from here on “inhibition … (active/inactive call)”) in series [1] was “Active”. Also, the inhibition in series [2] is less than 20%; in [3], less than 20%; in series [4], 41%; in [5] it was less than 20%; in [8], less than 20%; in series [10], less than 20%. This molecule gave an inhibition in series [11] of less than 20%. Besides, the Ki in series [6] amounted to 18 µM. The result in series [7] was Active. In [9], this molecule gave an inhibition at 10 µM of less than 20%.

For the molecule `NCC12CCC3CC(CC3C1)C2` (stereo not drawn), in series [1], the “inhibition … (active/inactive call)” value is “Active”. The inhibition in [2] is less than 20%; in series [3], less than 20%; in series [4] it was 34%; in [5], less than 20%; in [8], less than 20%; in series [10], less than 20%. In series [11], this molecule registered an inhibition of less than 20%. Further, the Ki in series [6] is 26 µM. In addition, the result in series [7] was Active. Further, the inhibition at 10 µM in series [9] is less than 20%.

`CN(C)C(CN)c1ccccc1Cl` (stereo not drawn): the “inhibition … (active/inactive call)” value in series [1] was “Active”. For the same molecule, the inhibition is less than 20% in [2]; less than 20% in series [3]; 43% in series [4]; less than 20% in series [5]; less than 20% in series [8]; less than 20% in series [10]. Moreover, in [11], the inhibition is less than 20%. Further, in series [6], the Ki is 14 µM. Besides, the outcome in [7] was Active. Moreover, the inhibition at 10 µM in [9] was less than 20%.
